# LYPLA2 inh: LYPLA2 inhibitors, primary screen, counter-screen for PME1 inhibitor project, biochemical, fluorescence polarization, FP-Rh probe ABPP; recombinant LYPLA2; inhibition, % at 5.9 µM; 320,000 tested, 0.38% active; AID 2177, 2009;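 active = inhibition above the screen-wide mean plus 3 SD, limit set per campaign, cut at about 26% in these data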;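 note: 0% = LYPLA2 with DMSO and 100% = wells lacking LYPLA2 enzyme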
# proCasp7 act: procaspase-7 activators, primary screen, counter-screen for procaspase-3 activator project, biochemical, absorbance, HTS, human; activation, % at 8.5 µM; AID 463210, 2010; recombinant procaspase-7, Ac-DEVD-pNA absorbance 405 nm; D23A/D198A/D206A triple mutant, cannot self-cleave; scale: DMSO 0, 5 µM enzyme 100; Caspase-7 (Homo sapiens), P55210; 330,000 tested, 0.093% active;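 active = percent activation above the screen-wide mean plus 3 SD, cut at about 25% in these data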
#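 Test system: Procaspase-7 triple mutant (PC-7 D3A). Also added: Ac-DEVD-pNA substrate, 400 µM as added. Schedule: 1 h enzyme–compound preincubation and 2 h substrate reaction, both 25 °C. Signal: p-Nitroaniline absorbance at 405 nm, read at 0 and 120 min. Control set: low DMSO alone, high DMSO plus 5 µM PC-7.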
# LYPLA1 counter: LYPLA1 inhibitors, primary screen, counter-screen for PME1 inhibitor project, biochemical, fluorescence polarization, FP-Rh probe ABPP; Acyl-protein thioesterase 1 (Homo sapiens), O75608; recombinant LYPLA1; inhibition, % at 5.9 µM; 320,000 tested, 0.16% active; AID 2174, 2009;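 active = inhibition above the mean of all tested compounds plus 3 SD, set per campaign, cut at about 14% in these data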;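 note: inhibitors block serine hydrolase probe labeling of LYPLA1 so polarization falls; 0% = enzyme with DMSO and 100% = wells lacking LYPLA1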
# Target sequence (O75608 whole entry, looked up): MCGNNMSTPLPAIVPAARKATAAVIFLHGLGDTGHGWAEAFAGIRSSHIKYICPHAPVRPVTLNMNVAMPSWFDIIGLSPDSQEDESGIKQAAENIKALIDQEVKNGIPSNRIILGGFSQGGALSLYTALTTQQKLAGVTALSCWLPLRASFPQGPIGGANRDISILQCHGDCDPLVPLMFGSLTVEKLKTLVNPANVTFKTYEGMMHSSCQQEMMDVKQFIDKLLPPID
# PREPL inh: PREPL enzyme inhibitors, primary screen, biochemical, fluorescence polarization; 320,000 tested, 0.68% active; AID 2751, 2010; Prolyl endopeptidase-like (Homo sapiens), Q4J6C6; inhibition, % at 5.96 µM; recombinant PREPL, fluorescence polarization activity-based probe; in the data active = inhibition above about 43%;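 note: 0% = enzyme with DMSO and 100% = wells lacking enzyme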
# proCasp3 act: activators of human procaspase-3 D3A mutant, primary screen, biochemical, absorbance, PC-3 D3A mutant, single concentration. Caspase-3 (Homo sapiens), P42574. recombinant procaspase-3 D3A, Ac-DEVD-pNA absorbance 405 nm. activation, % at 8.5 µM. 330,000 tested, 0.11% active;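 active = activation above the mean of all tested compounds plus 3 SD, cut at about 21% in these data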;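 note: 0% = DMSO alone and 100% = DMSO wells spiked with extra 5 µM PC-3 D3A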
# Target sequence (P42574 whole entry D9A/D28A/D175A): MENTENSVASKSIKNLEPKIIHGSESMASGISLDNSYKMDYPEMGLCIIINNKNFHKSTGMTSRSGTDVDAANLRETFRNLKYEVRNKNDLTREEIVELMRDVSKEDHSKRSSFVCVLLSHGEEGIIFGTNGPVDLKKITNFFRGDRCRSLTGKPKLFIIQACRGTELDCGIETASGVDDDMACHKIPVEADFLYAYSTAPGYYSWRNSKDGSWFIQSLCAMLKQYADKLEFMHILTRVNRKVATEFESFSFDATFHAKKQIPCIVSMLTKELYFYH
#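 Evaluation: percent activation relative to control range; Material: Procaspase-3 D3A mutant, all three cleavage aspartates alanine; Compound: single dose, 8.5 µM nominal compound, 0.8% DMSO; Replication: one well per compound; Signal: absorbance at 405 nm, 0 and 120 min; Schedule: 1 h preincubation plus 2 h reaction at 25 °C.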
# LYPLA1 confirm: LYPLA1 inhibitors, retest, confirmation, counter-screen for PME1 inhibitor project, biochemical, fluorescence polarization, FP-Rh probe ABPP; inhibition, % at 5.9 µM; 480 tested, 69% active; AID 2233, 2010; recombinant LYPLA1; shares compounds with LYPLA1 counter;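 active = mean inhibition across replicates above the hit cutoff set in the primary screen, cut at about 15% in these data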;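 note: loss of FP-Rh probe labeling of LYPLA1 seen as lower polarization; 0% = LYPLA1 with DMSO and 100% = wells lacking LYPLA1 enzyme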
# * hit, by the source's call; / = no result given; ! = repeats disagree. Only some compounds are listed: those with a hit (about 1.1% of all), similar ones and a draw of the others.
SMILES,LYPLA2 inh,proCasp7 act,LYPLA1 counter,PREPL inh,proCasp3 act,others
COc1cc(C(=O)NC(=S)Nc2ccc3oc(=O)ccc3c2)cc(OC)c1OC,4.5,2.1,1.7,1.4,-2.7,
CC(C)c1ccc(NC(=O)CSc2nc3ccccc3nc2N2CCCC2)cc1,-3.0,-4.3,-4.0,11.0,0.5,
CCNC(=O)NC(=O)COC(=O)c1cccc(S(=O)(=O)N2CC3(C)CC2CC(C)(C)C3)c1 (stereo not drawn),-7.0,8.6,0.6,-5.2,3.1,
COc1ccc(Cc2nnc(SCC(=O)N3CCN(c4ccccc4)CC3)o2)cc1,-2.3,-5.8,24.1*,-3.5,-9.2,LYPLA1 confirm=30.0*
COc1ccc(S(=O)(=O)Nc2ccc(Cc3ccncc3)cc2)cc1OC,1.2,-4.4,20.3*,6.8,10.1,LYPLA1 confirm=28.2*
CC(=O)Nc1cc(OC(C)=O)c2nonc2c1OC(C)=O,94.8*,-9.5,80.6*,56.4*,-11.5,
O=C(O)c1ccccc1N/N=C/c1cc(Br)cc(Br)c1O,11.7,-4.2,28.6*,19.3,-4.7,LYPLA1 confirm=23.1*
COC/C=C/C1=CC2=CC(=O)C(C)(OC(=O)c3cnc4ccccc4n3)C(=O)C2=CO1 (stereo not drawn),9.0,-19.7,21.9*,7.6,-0.1,LYPLA1 confirm=-1.8
COn1c(-c2ccccc2)nc2ccc(Cl)cc21,-2.9,3.2,50.4*,1.8,-2.8,LYPLA1 confirm=-1.0
Cc1c(C(=O)N2CCN(c3ccccc3)CC2)sc2ncnc(N3CCC(C)CC3)c12,10.4,4.4,0.9,-100.9,-2.4,
CC(=O)c1ccc(N2CCN(S(=O)(=O)c3cn(C)c(C)n3)CC2)cc1,-1.4,-4.0,0.2,3.0,-5.4,
CCCNC(=O)c1ccc2c(=O)c(O)c(-c3ccsc3)[nH]c2c1,-10.0,-0.8,-13.2,5.0,2.4,
COc1ccc(S(=O)(=O)N2CCOCC2)cc1NC(=O)c1cc(=O)[nH]c2ccccc12,-1.2,-13.2,-3.1,8.4,4.6,
Cc1cnc(C(=O)OC(C(=O)Nc2cc(C(F)(F)F)ccc2Cl)c2ccccc2)cn1 (stereo not drawn),-8.6,-3.3,31.5*,-1.6,-5.2,LYPLA1 confirm=-0.2
O=C(NC1CC1)c1c[nH]c2ccc(S(=O)(=O)Nc3cccc(C(F)(F)F)c3)cc2c1=O,-7.6,-4.3,14.3*,-2.8,3.6,LYPLA1 confirm=5.9
Cc1ccccc1NC1=C/C(=N\S(=O)(=O)c2ccc(C(=O)O)cc2)c2ccccc2C1=O,31.8*,3.6,7.2,28.9,-5.8,
O=C(CSc1nc2nccnc2c(=O)n1Cc1cccs1)Nc1ccccc1,4.0,4.3,-7.4,-3.6,5.7,
O=C(O[C@@H]1OC2COC(=O)c3cc(O)c(O)c(O)c3-c3c(cc(O)c(O)c3O)C(=O)O[C@@H]([C@H]1O)[C@@H]2O)c1cc(O)c(O)c(O)c1,-6.6,-30.1,-12.1,54.0*,-30.5,
O=C(COc1ccc2ccc(=O)oc2c1)Nc1ccc(N2CCOCC2)cc1,2.4,6.3,-0.3,11.2,1.3,
CC1CCCN(C(=O)c2ccc(S(=O)(=O)N3CCC(c4nc5ccccc5s4)CC3)cc2)C1 (stereo not drawn),1.9,-1.9,2.2,15.7,-4.7,
COC(=O)c1ccc(Sc2ccc(C)cc2)c(N)c1,2.3,3.8,0.4,13.8,-1.5,
COc1ccccc1/C=C/C=N/N1CCN(Cc2ccc(Cl)cc2)CC1,21.1,-0.9,18.9*,27.9,-1.3,LYPLA1 confirm=25.8*
Cc1n[nH]c(C)c1N1C(=O)c2cccc3c(N4CCCCCC4)ccc(c23)C1=O,21.8,-3.6,19.5*,23.4,-4.8,LYPLA1 confirm=18.8*
CCN(CC)CCCNC(=O)C1c2ccccc2C(=O)N(CCOC)C1c1ccc(F)cc1 (stereo not drawn),4.7,-0.8,-2.5,2.3,-8.5,
COC(=O)C1CCN(c2c([N+](=O)[O-])cc(C(F)(F)F)cc2[N+](=O)[O-])CC1,12.2,3.2,31.8*,-6.4,2.2,LYPLA1 confirm=33.5*
SMILES,LYPLA2 inh,proCasp7 act,LYPLA1 counter,PREPL inh,proCasp3 act,others
COc1cc(/C=C(/C#N)c2nc3ccccc3[nH]2)ccc1OCC(=O)Nc1ccccc1C,-25.5,1.5,-19.7,13.7,4.9,
O=C(C1CCN(S(=O)(=O)c2ccccc2)CC1)N1CCN(c2ccccc2)CC1,10.2,-8.8,1.3,2.5,-5.1,
Cc1ccn(C(=O)c2ccc(NC(=O)CC(C)C)cc2)n1,-2.6,-15.2,5.2,71.1*,-12.4,
CCCN(CCC)CCNC(=O)C1CCN(Cc2nc(-c3ccc(Cl)cc3)oc2C)CC1,-3.8,4.4,-2.3,45.1*,8.0,
COc1ccc(OC)c2c1C(=O)c1ccccc1C2=O,22.2,-11.8,22.0*,14.1,0.5,LYPLA1 confirm=4.2
COc1ccc([N+](=O)[O-])cc1/C=N/NC(=O)Cc1ccccc1,-1.4,-1.4,-0.3,-1.9,2.4,
Cc1cccc(NC(=O)CN2CCN(C(=O)c3cnn(Cc4ccccc4)c3)CC2)c1C,7.3,-3.4,0.0,17.6,3.7,
COC(=O)c1ccc(Oc2ccc(S(=O)(=O)N3CCCCC3)cc2N)cc1,16.9,-2.2,26.2*,4.9,0.7,LYPLA1 confirm=46.7*
CC(=O)c1ccc(N2CCN(C(=O)c3cccc(Oc4ccccc4)c3)CC2)cc1,67.0*,2.6,47.7*,-32.3,3.4,LYPLA1 confirm=61.5*
Oc1ccc2ccccc2c1/C=N/Nc1ccccc1,6.6,-7.4,5.3,1.3,-1.7,
CNc1oc(-c2cccc3ccccc23)nc1C#N,7.0,10.5,17.0*,11.0,-6.2,LYPLA1 confirm=5.5
NC(=O)C1CCN(c2ncnc3c2c(-c2ccccc2)cn3-c2ccccc2)CC1,17.5,0.1,17.2*,12.7,12.7,LYPLA1 confirm=19.5*
COc1ccc(COC(=O)C2=C(C)NC(=O)NC2c2cccc(Br)c2)cc1 (stereo not drawn),3.3,5.7,-4.0,-51.4,7.9,
O=C1CCC([N+](=O)[O-])C(c2ccc(-c3ccccc3)cc2)N1 (stereo not drawn),10.5,13.5,22.0*,4.4,-0.2,LYPLA1 confirm=24.0*
COc1ccc(S(=O)(=O)N2CCOC2CNC(=O)C(=O)NCCc2ccccc2OC)cc1 (stereo not drawn),2.2,-2.1,0.3,4.3,7.7,

# Source: PubChem BioAssay
